Measurements reported in ChEMBL document CHEMBL4014326, “Discovery of an Orally Bioavailable Benzimidazole Diacylglycerol Acyltransferase 1 (DGAT1) Inhibitor That Suppresses Body Weight Gain in Diet-Induced Obese Dogs and Postprandial Triglycerides in Humans” (J Med Chem, 2017).
pIC50: −log10 of the molar value.

Assays:
[1] = Tmax in Sprague-Dawley rat 3 mg/kg, po by LC/MS/MS analysis; type: ADME, organism-based; details: in vivo
Method in brief: (§1)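 Male Sprague-Dawley rats, 200-300 g, dosed iv (n = 2) or po (n = 3) as solutions in NMP/PG or PEG400/ETPGS vehicles. Blood was taken from a jugular vein catheter at 0.083 (iv only), 0.25, 0.5, 1, 2, 4, 6 and 8 h into EDTA tubes, and plasma was analysed by LC-MS/MS. Values are means ± SD.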

[2] = Drug metabolism in dog hepatocytes assessed as [3H]-(2S,3S,4S,5R,6S)-3,4,5-trihydroxy-6-(3-(4-(6-(5-(4-methoxyphenyl)-1,3,4-oxadiazol-2-yl)-1H-benzo[d]imidazol-2-yl)-3,5-dimethylphenyl)-2,2-dimethylpropanoyloxy)tetrahydro-2H-pyran-2-carboxylic acid formation at 12.5 uM after 18 hrs; type: ADME, cell-based, Canis lupus familiaris, Hepatocyte
Method in brief: (§2)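 [3H]-labelled compound (12.5 µM) was incubated for 18 h with rat, dog, monkey or human hepatocytes, and metabolites were profiled.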

[3] = Drug metabolism in dog hepatocytes assessed as [3H]-3-(3,5-dimethyl-4-(6-(5-phenyl-1,3,4-oxadiazol-2-yl)-1H-benzo[d]imidazol-2-yl)phenyl)-2,2-dimethylpropanoic acid formation at 12.5 uM after 18 hrs; type: ADME, cell-based, Canis lupus familiaris, Hepatocyte; method in brief: as §2
Salmonella typhimurium = experiment: Genotoxicity in histidine depleted Salmonella typhimurium TA98 assessed as increase in reverting mutations up to 1000 ug in presence of S9 metabolic activation by Ames test; type: toxicity; details: salmonella enterica subsp. enterica serovar typhimurium
[4] = Drug metabolism in human hepatocytes assessed as [3H]-(2S,3S,4S,5R,6S)-3,4,5-trihydroxy-6-(3-(4-(6-(5-(4-methoxyphenyl)-1,3,4-oxadiazol-2-yl)-1H-benzo[d]imidazol-2-yl)-3,5-dimethylphenyl)-2,2-dimethylpropanoyloxy)tetrahydro-2H-pyran-2-carboxylic acid formation at 12.5 uM after 18 hrs; type: ADME, cell-based, Hepatocyte; method in brief: as §2
[5] = Volume of distribution at steady state in Sprague-Dawley rat at 1 mg/kg, iv by LC/MS/MS analysis; type: ADME, organism-based; details: in vivo, read-out: Vdss; method in brief: as §1
[6] = AUC (0 to 8 hrs) in Sprague-Dawley rat at 1mg/kg, iv by LC/MS/MS analysis; type: ADME, organism-based; set-up: time < 8 hr, dose 1 mg/kg, route intravenous; details: in vivo; method in brief: as §1
[7] = Drug metabolism in rat hepatocytes assessed as [3H]-3-(3,5-dimethyl-4-(6-(5-phenyl-1,3,4-oxadiazol-2-yl)-1H-benzo[d]imidazol-2-yl)phenyl)-2,2-dimethylpropanoic acid formation at 12.5 uM after 18 hrs; type: ADME, cell-based, Hepatocyte; method in brief: as §2
[8] = Oral bioavailability in Sprague-Dawley rat at 3 mg/kg by LC/MS/MS analysis; type: ADME, organism-based; details: in vivo; method in brief: as §1
[9] = Permeability across basolateral to apical side in human Caco2 cells; type: ADME, cell-based; details: Caco-2, read-out: permeability
Method in brief: (§3)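 Caco-2 monolayer permeability was measured in the A-B and B-A directions, and the efflux ratio was taken as B-A/A-B.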

[10] = Cmax in Sprague-Dawley rat at 3 mg/kg, po by LC/MS/MS analysis; type: ADME, organism-based; set-up: dose 3 mg/kg, route oral; details: in vivo; method in brief: as §1
[11] = Drug metabolism in monkey hepatocytes assessed as [3H]-3-(3,5-dimethyl-4-(6-(5-phenyl-1,3,4-oxadiazol-2-yl)-1H-benzo[d]imidazol-2-yl)phenyl)-2,2-dimethylpropanoic acid formation at 12.5 uM after 18 hrs; type: ADME, cell-based, Macaca mulatta, Hepatocyte; details: rhesus monkey; method in brief: as §2
[12] = AUC (0 to 8 hrs) in Sprague-Dawley rat at 3 mg/kg, po by LC/MS/MS analysis; type: ADME, organism-based; set-up: dose 3 mg/kg, time < 8 hr, route oral; details: in vivo; method in brief: as §1
[13] = Permeability across apical to basolateral side in human Caco2 cells; type: ADME, cell-based; details: Caco-2, read-out: permeability; method in brief: as §3
Homo sapiens [14] = experiment: Toxicity in human assessed as nausea at 150 mg, po as single oral dose; type: organism-based; details: in vivo
Homo sapiens [15] = experiment: Toxicity in human assessed as diarrhea at 150 mg, po as single oral dose; type: organism-based; details: in vivo
[16] = molecular target: T1, Diacylglycerol O-acyltransferase 1 (Mus musculus, UniProt Q9Z2A7); experiment: Inhibition of DGTA1 in mouse C2C12 cells assessed as inhibition of triglyceride formation after 2 hrs by LC/MS/MS analysis; type: cell-based
T1 sequence (Q9Z2A7 whole entry): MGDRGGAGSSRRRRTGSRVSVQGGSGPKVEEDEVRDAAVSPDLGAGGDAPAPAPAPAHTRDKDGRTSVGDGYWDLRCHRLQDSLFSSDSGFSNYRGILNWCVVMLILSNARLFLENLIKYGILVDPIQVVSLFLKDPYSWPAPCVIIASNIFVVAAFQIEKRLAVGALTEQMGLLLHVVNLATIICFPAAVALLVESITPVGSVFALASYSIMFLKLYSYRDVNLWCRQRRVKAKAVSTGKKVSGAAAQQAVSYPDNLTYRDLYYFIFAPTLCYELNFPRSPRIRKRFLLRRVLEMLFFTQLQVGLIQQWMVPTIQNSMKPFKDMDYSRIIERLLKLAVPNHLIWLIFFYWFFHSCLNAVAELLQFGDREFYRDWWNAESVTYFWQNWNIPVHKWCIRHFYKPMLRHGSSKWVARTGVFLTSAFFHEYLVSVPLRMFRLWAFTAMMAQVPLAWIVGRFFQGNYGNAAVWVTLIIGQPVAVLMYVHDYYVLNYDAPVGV
Method in brief: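 C2C12 cells were seeded in DMEM with 5 mM glucose and 10% FBS for 18 h at 37 °C. Medium was then replaced with DMEM, 5 mM glucose and 250 µM oleate-BSA plus inhibitor (0.5% DMSO final) for 2 h at 37 °C. Cells were extracted with butanol containing tripalmitolein internal standard and triglyceride was read by LC-MS/MS. An 11-point, 3-fold dose response was run in quadruplicate.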

[17] = Half life in Sprague-Dawley rat at 1 mg/kg, iv by LC/MS/MS analysis; type: ADME, organism-based; details: in vivo; method in brief: as §1
[18] = Drug metabolism in monkey hepatocytes assessed as [3H]-(2S,3S,4S,5R,6S)-3,4,5-trihydroxy-6-(3-(4-(6-(5-(4-methoxyphenyl)-1,3,4-oxadiazol-2-yl)-1H-benzo[d]imidazol-2-yl)-3,5-dimethylphenyl)-2,2-dimethylpropanoyloxy)tetrahydro-2H-pyran-2-carboxylic acid formation at 12.5 uM after 18 hrs; type: ADME, cell-based, Macaca mulatta, Hepatocyte; details: rhesus monkey; method in brief: as §2
[19] = molecular target: T2, Diacylglycerol O-acyltransferase 1 (Homo sapiens, UniProt O75907); experiment: Inhibition of recombinant human His6-tagged DGAT1 expressed in Sf9 insect cell membranes assessed as inhibition of triglyceride formation using diolein/oleyl-CoA as substrate after 30 mins by LC/MS/MS analysis
T2 sequence (O75907 whole entry): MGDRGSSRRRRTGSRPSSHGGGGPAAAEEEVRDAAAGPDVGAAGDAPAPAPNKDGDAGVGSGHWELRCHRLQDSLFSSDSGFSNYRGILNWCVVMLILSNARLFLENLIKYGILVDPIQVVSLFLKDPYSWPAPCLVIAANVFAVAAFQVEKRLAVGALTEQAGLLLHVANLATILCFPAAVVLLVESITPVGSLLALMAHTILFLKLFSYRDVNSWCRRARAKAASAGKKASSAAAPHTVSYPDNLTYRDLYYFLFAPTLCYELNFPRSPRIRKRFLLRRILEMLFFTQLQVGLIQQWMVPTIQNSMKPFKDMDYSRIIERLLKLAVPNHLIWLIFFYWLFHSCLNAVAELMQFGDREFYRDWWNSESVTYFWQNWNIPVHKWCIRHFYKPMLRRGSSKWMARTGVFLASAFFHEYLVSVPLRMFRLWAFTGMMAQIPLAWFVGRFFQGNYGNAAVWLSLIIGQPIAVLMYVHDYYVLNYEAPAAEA

COc1ccc(-c2nnc(-c3ccc4nc(-c5c(C)cc(CC(C)(C)C(=O)O)cc5C)[nH]c4c3)o2)cc1
Tmax [1]: 1.2 h | Drug metabolism [2]: Metabolite_Detected | Drug metabolism [3]: Metabolite_Detected | Activity (Salmonella typhimurium): Non-Toxic | Drug metabolism [4]: Metabolite_Detected | Vd [5]: 0.6 L/kg | AUC(0-t) at 8 h [6]: 3.86 µM·h | Drug metabolism [7]: Metabolite_Detected | bioavailability [8]: 90% | Papp B→A [9]: 10 ×10⁻⁶ cm/s | Cmax [10]: 3.55 µM | Drug metabolism [11]: Metabolite_Detected | AUC(0-t) at 8 h [12]: 10.4 µM·h | Papp A→B [13]: 4.2 ×10⁻⁶ cm/s | Activity (Homo sapiens [14]): Toxic | Activity (Homo sapiens [15]): Toxic | pIC50 [16]: 6.82 | half-life [17]: 1.9 h | Drug metabolism [18]: Metabolite_Detected | pIC50 [19]: 7.77
